Key:
[1] = tested on: female athymic nude (nu/nu) mice; assay: Tolerability study: hematology; type: in vivo, mouse
In short: (§1)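 Athymic nude mice (n = 5 per group) received test compound or the Tween80:Captex200:saline vehicle IP every 2 days for 14 days. About 2–4 h after the last dose, mice were killed with CO2 and blood was drawn by cardiac puncture. Complete blood counts and serum chemistry were run by a pathology core. Values are given as means ± SD, n = 3–5.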

[2] = tested on: female athymic nude (nu/nu) mice; assay: Tolerability study: serum chemistry; type: in vivo, mouse
In short: as §1

[3] = Mouse pharmacokinetics, plasma LC-MS/MS; type: in vivo; conditions: IV 0.285 mg/kg, initial PK time points, female C57BL/6 mice
[4] = tested on: OVCAR3; assay: Cell viability assay; type: cell-based, human; conditions: OVCAR3
In short: (§2)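 RPMI1640 (OVCAR3, OVCAR4, MDA-MB-435) or DMEM (OVCAR8, MDA-MB-231) was used, with 10% FBS and penicillin/streptomycin. Cells were STR-validated and kept below 20 passages. Cells were plated at 5000 per well overnight, then given test compound at final 0.95–250 nM (nine levels, 0.5% DMSO) for 72 h at 37 °C. Viability was read by CellTiter-Blue absorbance, and IC50 was taken relative to DMSO. Paclitaxel (0.39–100 nM) was the control, with three biological replicates.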

[5] = tested on: MDA-MB-435; assay: Cell viability assay; type: cell-based, human; conditions: MDA-MB-435
In short: as §2

[6] = tested on: OVCAR8; assay: 2D foci assay; type: cell-based, human; conditions: OVCAR8, 50 nM for 8 h, two weeks colony formation, relative to vehicle
In short: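 Cells were seeded at 200 per 60 mm dish and left to attach overnight. They were then exposed for 8 h to test compound (50 nM), DMSO vehicle or paclitaxel (10 nM). Medium was replaced and cells grew drug-free for about two weeks (15 days). Colonies were fixed in 4% paraformaldehyde, stained with 0.05% crystal violet, imaged and counted. There were three biological replicates, compared with vehicle by Dunnett's test.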

[7] = 0.114 mg/kg IP every 2 days, 14 days
[8] = 0.285 mg/kg IP every 2 days, 14 days
[9] = 1.14 mg/kg IP every 2 days, removed at 8 days
[10] = 0.570 mg/kg IP every 2 days, removed day 13

Compound: CN1C(=O)[C@]23SS[C@@]1(C)C(=O)N2[C@H]1Nc2ccccc2[C@@]1([C@@]12c4ccccc4N[C@@H]1N1C(=O)[C@]4(C)SS[C@]1(C(=O)N4C)[C@H]2OC(=O)CCC(=O)O)[C@@H]3O [verticillin A succinate]
- MCH [1, 7]: 14.6 ± 0.2 pg
- MCHC [1, 7]: 32.8 ± 0.6 g/dL
- MCV [1, 7]: 44.4 ± 1.2 fL
- MPV [1, 7]: 7.9 ± 0.2 fL
- PCT [1, 7]: 0.754 ± 0.093%
- PDW [1, 7]: 47.5 ± 2.5%
- RBC [1, 7]: 8.95 ± 0.15 M/μL
- RDW [1, 7]: 13.9 ± 0.4%
- Reticulocyte # [1, 7]: 11.3 ± 12.9 K/μL
- WBC # [1, 7]: 6.52 ± 1.73 K/μL
- basophil # [1, 7]: 0.01 ± 0.01 K/μL
- eosinophil # [1, 7]: 0.01 ± 0.01 K/μL
- hematocrit [1, 7]: 39.7 ± 1.4%
- hemoglobin [1, 7]: 13.0 ± 0.2 g/dL
- lymphocyte # [1, 7]: 3.81 ± 1.09 K/μL
- monocyte # [1, 7]: 0.36 ± 0.10 K/μL
- neutrophil # [1, 7]: 2.33 ± 0.63 K/μL
- nucleated RBCs # [1, 7]: 0 ± 0 K/μL
- platelet # [1, 7]: 954 ± 118 K/μL
- reticulocyte [1, 7]: 0.13 ± 0.14%
- MCH [1, 8]: 14.7 ± 0.2 pg
- MCHC [1, 8]: 32.9 ± 0.8 g/dL
- MCV [1, 8]: 44.7 ± 0.9 fL
- MPV [1, 8]: 7.7 ± 0.07 fL
- PCT [1, 8]: 0.722 ± 0.072%
- PDW [1, 8]: 48.2 ± 2.2%
- RBC [1, 8]: 9.15 ± 0.22 M/μL
- RDW [1, 8]: 14.1 ± 0.6%
- Reticulocyte # [1, 8]: 6.3 ± 13.7 K/μL
- WBC # [1, 8]: 5.99 ± 1.11 K/μL
- basophil # [1, 8]: 0.01 ± 0.01 K/μL
- eosinophil # [1, 8]: 0.02 ± 0.02 K/μL
- hematocrit [1, 8]: 40.9 ± 1.2%
- hemoglobin [1, 8]: 13.5 ± 1.8 g/dL
- lymphocyte # [1, 8]: 3.12 ± 1.25 K/μL
- monocyte # [1, 8]: 0.20 ± 0.08 K/μL
- neutrophil # [1, 8]: 2.64 ± 0.54 K/μL
- nucleated RBCs # [1, 8]: 0 ± 0 K/μL
- platelet # [1, 8]: 938 ± 98 K/μL
- reticulocyte [1, 8]: 0.07 ± 0.15%
- MCH [1, 9]: 15.3 ± 0.4 pg
- MCHC [1, 9]: 32.5 ± 1.1 g/dL
- MCV [1, 9]: 47.2 ± 1.6 fL
- MPV [1, 9]: 7.4 ± 0.1 fL
- PCT [1, 9]: 0.701 ± 0.202%
- PDW [1, 9]: 51.5 ± 1.4%
- RBC [1, 9]: 9.49 ± 0.49 M/μL
- RDW [1, 9]: 15.1 ± 0.2%
- Reticulocyte # [1, 9]: 0 ± 0 K/μL
- WBC # [1, 9]: 6.80 ± 1.14 K/μL
- basophil # [1, 9]: 0.07 ± 0.10 K/μL
- eosinophil # [1, 9]: 0.10 ± 0.16 K/μL
- hematocrit [1, 9]: 44.7 ± 2.7%
- hemoglobin [1, 9]: 14.5 ± 0.42 g/dL
- lymphocyte # [1, 9]: 2.19 ± 0.61 K/μL
- monocyte # [1, 9]: 0.18 ± 0.04 K/μL
- neutrophil # [1, 9]: 4.26 ± 0.56 K/μL
- nucleated RBCs # [1, 9]: 0 ± 0 K/μL
- platelet # [1, 9]: 947 ± 271 K/μL
- reticulocyte [1, 9]: 0 ± 0%
- ALP [2, 7]: 139 ± 9 U/L
- ALT [2, 7]: 39 ± 6 U/L
- AST [2, 7]: 88 ± 10 U/L
- BUN [2, 7]: 20 ± 1 mg/dL
- GGT [2, 7]: 8 ± 0 U/L
- albumin [2, 7]: 3.7 ± 0.2 g/dL
- amylase [2, 7]: 1039 ± 215 U/L
- calcium [2, 7]: 11.8 ± 0.3 mg/dL
- cholesterol [2, 7]: 141 ± 12 mg/dL
- creatine kinase [2, 7]: 160 ± 37 U/L
- creatinine [2, 7]: 0.43 ± 0.02 mg/dL
- globulin [2, 7]: 2.1 ± 0.2 g/dL
- glucose [2, 7]: 225 ± 28 mg/dL
- lipase [2, 7]: 55 ± 44 U/L
- phosphorous [2, 7]: 11.7 ± 0.8 mg/dL
- total bilirubin [2, 7]: 0.3 ± 0.1 mg/dL
- total protein [2, 7]: 5.8 ± 0.3 g/dL
- triglyceride [2, 7]: 247 ± 70 mg/dL
- ALP [2, 8]: 133 ± 19 U/L
- ALT [2, 8]: 47 ± 13 U/L
- AST [2, 8]: 125 ± 18 U/L
- BUN [2, 8]: 15 ± 1 mg/dL
- GGT [2, 8]: 0 ± 1 U/L
- albumin [2, 8]: 3.4 ± 0.2 g/dL
- amylase [2, 8]: 1208 ± 75 U/L
- calcium [2, 8]: 11.2 ± 0.7 mg/dL
- cholesterol [2, 8]: 146 ± 13 mg/dL
- creatine kinase [2, 8]: 214 ± 28 U/L
- creatinine [2, 8]: 0.42 ± 0.8 mg/dL
- globulin [2, 8]: 2.0 ± 0.2 g/dL
- glucose [2, 8]: 235 ± 10 mg/dL
- lipase [2, 8]: 74 ± 5 U/L
- phosphorous [2, 8]: 11.9 ± 0.8 mg/dL
- total bilirubin [2, 8]: 0.3 ± 0.0 mg/dL
- total protein [2, 8]: 5.4 ± 0.3 g/dL
- triglyceride [2, 8]: 262 ± 68 mg/dL
- ALP [2, 10]: 89 ± 13 U/L
- ALT [2, 10]: 48 ± 25 U/L
- AST [2, 10]: 254 ± 138 U/L
- BUN [2, 10]: 24 ± 8 mg/dL
- GGT [2, 10]: 4 ± 3 U/L
- albumin [2, 10]: 2.6 ± 0.9 g/dL
- amylase [2, 10]: 1203 ± 240 U/L
- calcium [2, 10]: 11.5 ± 0.9 mg/dL
- cholesterol [2, 10]: 115 ± 23 mg/dL
- creatine kinase [2, 10]: 1916 ± 1915 U/L
- creatinine [2, 10]: 0.29 ± 0.05 mg/dL
- globulin [2, 10]: 2.6 ± 1.1 g/dL
- glucose [2, 10]: 172 ± 49 mg/dL
- phosphorous [2, 10]: 15.5 ± 1.4 mg/dL
- total bilirubin [2, 10]: 0.4 ± 0.1 mg/dL
- total protein [2, 10]: 5.2 ± 0.4 g/dL
- triglyceride [2, 10]: 128 ± 38 mg/dL
- ALP [2, 9]: 74 ± 12 U/L
- ALT [2, 9]: 121 ± 145 U/L
- AST [2, 9]: 420 ± 438 U/L
- BUN [2, 9]: 24 ± 4 mg/dL
- GGT [2, 9]: 6 ± 4 U/L
- albumin [2, 9]: 2.4 ± 0.8 g/dL
- amylase [2, 9]: 1221 ± 520 U/L
- calcium [2, 9]: 7.2 ± 5.3 mg/dL
- cholesterol [2, 9]: 111 ± 10 mg/dL
- creatine kinase [2, 9]: 582 ± 384 U/L
- creatinine [2, 9]: 0.26 ± 0.05 mg/dL
- globulin [2, 9]: 2.5 ± 0.8 g/dL
- glucose [2, 9]: 141 ± 62 mg/dL
- lipase [2, 9]: 84 ± 64 U/L
- phosphorous [2, 9]: 12.2 ± 1.0 mg/dL
- total bilirubin [2, 9]: 0.5 ± 0.3 mg/dL
- total protein [2, 9]: 4.9 ± 0.4 g/dL
- triglyceride [2, 9]: 266 ± 160 mg/dL
- plasma concentration [3]: < 3 nM
- cytotoxic activity [4]: pronounced cytotoxic activities
- cytotoxic activity [5]: pronounced cytotoxic activities
- foci formation [6]: completely abrogated foci formation
